Assay results taken from ChEMBL document CHEMBL1144531, “Novel selective inhibitors of neutral endopeptidase for the treatment of female sexual arousal disorder” (Bioorg Med Chem, 2007).

Key:
[1] = Distribution coefficient, log D in n-octanol and phosphate buffer at pH 7.4; format: physicochemical
[2] = Clearance in rat at 1 mg/kg, iv and 1 mg/kg, po; format: ADME, organism-based; conditions: in vivo
How it was run: (§1)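 Male CD rats, jugular vein cannulated under general anaesthesia; dosed 1 mg/kg iv (tail vein) and po (gavage). Serial 0.2 ml blood samples taken from the cannula into heparin, centrifuged to plasma, stabilised with 0.01 parts 85% phosphoric acid, frozen. Plasma levels measured by LC–MS–MS after C18 solid-phase extraction, with internal standard.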

[3] = Metabolic stability in human liver microsomes at 1 uM; format: ADME, Microsome
How it was run: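 Human liver microsomes, 1 µM compound with 0.5 µM CYP. Reported as first-order compound disappearance half-life.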

[4] = organism: Homo sapiens; assay: Protein binding in human plasma at 1 ug/ml by equilibrium dialysis; conditions: read-out: PPB (converted)
[5] = Inhibition of dog kidney cortex NEP at pH 7; design: species or system Canis lupus familiaris
[6] = molecular target: T1, Endothelin-converting enzyme 1 (Homo sapiens) (UniProt P42892); assay: Inhibition of human ECE1
T1 sequence (whole entry): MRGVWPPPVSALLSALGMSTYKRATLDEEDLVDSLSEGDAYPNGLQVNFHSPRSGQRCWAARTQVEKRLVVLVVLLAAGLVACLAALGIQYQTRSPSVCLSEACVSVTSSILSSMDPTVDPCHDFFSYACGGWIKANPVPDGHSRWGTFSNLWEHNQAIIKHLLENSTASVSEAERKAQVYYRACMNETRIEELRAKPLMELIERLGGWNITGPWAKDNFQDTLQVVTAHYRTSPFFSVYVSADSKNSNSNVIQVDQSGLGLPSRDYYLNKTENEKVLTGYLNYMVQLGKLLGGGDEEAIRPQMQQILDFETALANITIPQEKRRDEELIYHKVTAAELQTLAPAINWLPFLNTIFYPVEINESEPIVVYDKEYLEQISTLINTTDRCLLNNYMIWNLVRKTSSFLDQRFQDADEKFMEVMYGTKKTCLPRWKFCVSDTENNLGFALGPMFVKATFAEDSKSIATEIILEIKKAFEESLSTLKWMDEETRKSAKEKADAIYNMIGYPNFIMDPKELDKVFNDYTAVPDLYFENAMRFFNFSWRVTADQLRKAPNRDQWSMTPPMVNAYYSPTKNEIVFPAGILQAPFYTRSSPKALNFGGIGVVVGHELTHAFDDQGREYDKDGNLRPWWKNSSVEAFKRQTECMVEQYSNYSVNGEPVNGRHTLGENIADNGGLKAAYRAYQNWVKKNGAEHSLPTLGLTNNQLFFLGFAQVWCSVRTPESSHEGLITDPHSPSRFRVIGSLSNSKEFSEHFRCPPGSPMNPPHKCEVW
How it was run: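 Human ECE-1, run like the ACE assay (50 mM Tris-Cl pH 7.4, 300 mM NaCl, EDTA stop), with Big ET-1 as substrate. IC50 from dilution series.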

[7] = Permeability from apical to basolateral side of the Caco-2 cell membrane at pH 7.4; format: ADME, cell-based; conditions: human, Caco-2, pH 7.4
How it was run: (§2)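 Caco-2 monolayers; apparent permeability (Papp) measured with pH 7.4 in both apical and basolateral chambers.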

[8] = Oral bioavailability in rat at 1 mg/kg, iv and 1 mg/kg, po; format: ADME, organism-based; conditions: in vivo; how it was run: as §1
[9] = organism: Sus scrofa; assay: Inhibition of pig ACE
How it was run: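 Porcine ACE; same format as the NEP assay. Substrate o-aminobenzoyl-Gly-Gly-p-nitro-Phe-Pro-OH, 10 µM final, in 50 mM Tris-Cl pH 7.4 (37 °C) with 300 mM NaCl. Stopped with 2 mM EDTA; fluorescence read-out. IC50 from dilution series.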

[10] = Fraction unbound ligand in rat at 1 mg/kg, iv and 1 mg/kg, po; format: ADME, organism-based; conditions: in vivo
How it was run: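 Fraction unbound in rat plasma measured at 1 µg/ml by equilibrium dialysis against isotonic Krebs–Ringer bicarbonate buffer, pH 7.4.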

[11] = Inhibition of dog kidney cortex NEP at pH 7.4; design: species or system Canis lupus familiaris
[12] = Half life in rat at 1 mg/kg, iv and 1 mg/kg, po; format: ADME, organism-based; conditions: in vivo; how it was run: as §1
[13] = Volume of distribution in rat at 1 mg/kg, iv and 1 mg/kg, po; format: ADME, organism-based; conditions: in vivo, read-out: Vdss; how it was run: as §1
[14] = Permeability from basolateral to apical side of the Caco-2 cell membrane at pH 7.4; format: ADME, cell-based; conditions: human, Caco-2, pH 7.4; how it was run: as §2
[15] = Tmax in rat at 1 mg/kg, iv and 1 mg/kg, po; format: ADME, organism-based; conditions: in vivo; how it was run: as §1

**Q.** Which results are given for `COCC[C@H](CC1(C(=O)NCCCc2ccc(F)cc2)CCCC1)C(=O)O`?
**A.** logD [1]: 0.5; clearance [2]: 13 mL/min/kg; half-life at 1 µM [3]: > 2 h; fraction unbound at 1 ug/ml [4]: 0.124; IC50 [5]: 2 nM; Activity [6]: > 3 µM; Papp A→B [7]: 12 ×10⁻⁶ cm/s; bioavailability [8]: 138%; Activity [9]: > 3 µM; fraction unbound [10]: 0.138; IC50 [11]: 8.8 nM; half-life [12]: 2.4 h; Vd [13]: 2.7 L/kg

**Q.** What does the source list for `COCCC(CC1(C(=O)N[C@H]2C[C@@H]2c2ccc(Cl)cc2)CCCC1)C(=O)O` (relative stereo)?
**A.** IC50 [5]: 21 nM; Activity [9]: > 3 µM

**Q.** Which results are given for `COCCC(CC1(C(=O)NCCCc2ccc(Cl)cc2)CCCC1)C(=O)O` (stereo not drawn)?
**A.** IC50 [5]: 2 nM; Activity [9]: > 3 µM

**Q.** Which IC50 [5] does the source give for `COCCC(CC1(C(=O)NCCCc2ccc(F)cc2)CCCC1)C(=O)O` (stereo not drawn) here?
**A.** 15 nM

**Q.** What about the Activity [9] of the same compound?
**A.** > 3 µM

**Q.** What does the source list for `CCC[C@H](CC1(C(=O)Nc2nnc(CC)s2)CCCC1)C(=O)O`?
**A.** logD [1]: 0.5; clearance [2]: 3 mL/min/kg; half-life at 1 µM [3]: > 2 h; IC50 [5]: 23.7 nM; Activity [6]: > 3 µM; Papp A→B [7]: 9 ×10⁻⁶ cm/s; Activity [9]: > 3 µM; Fu [10]: 0.106; half-life [12]: 1.7 h; Vd [13]: 0.44 L/kg

**Q.** With `COCCC(CC1(C(=O)NCCOc2ccc(OC)cc2)CCCC1)C(=O)O` (stereo not drawn) as the compound, how does the IC50 [5] read?
**A.** 35 nM

**Q.** What about the Activity [9] of the same compound?
**A.** > 3 µM

**Q.** Which IC50 [5] does the source give for `COCCC(CC1(C(=O)NCCCc2ccccc2)CCCC1)C(=O)O` (stereo not drawn) here?
**A.** 35 nM

**Q.** What about the Activity [9] of the same compound?
**A.** > 3 µM

**Q.** For `COCC[C@H](CC1(C(=O)NC2(CO)Cc3ccccc3C2)CCCC1)C(=O)O`, which logD [1] is on record?
**A.** -0.2

**Q.** And the clearance [2]?
**A.** 18 mL/min/kg

**Q.** What about the Papp B→A [14] of the same compound?
**A.** 2.5 ×10⁻⁶ cm/s

**Q.** And the half-life at 1 µM [3]?
**A.** > 2 h

**Q.** And the fraction unbound at 1 ug/ml [4]?
**A.** 0.228

**Q.** What about the IC50 [5] of the same compound?
**A.** 5.4 nM

**Q.** What about the Activity [6] of the same compound?
**A.** > 3 µM

**Q.** And the Papp A→B [7]?
**A.** 1 ×10⁻⁶ cm/s

**Q.** What about the bioavailability [8] of the same compound?
**A.** 109%

**Q.** And the Activity [9]?
**A.** > 3 µM

**Q.** What about the fraction unbound [10] of the same compound?
**A.** 0.088

**Q.** What about the Tmax [15] of the same compound?
**A.** < 1 h

**Q.** What about the IC50 [11] of the same compound?
**A.** 14.2 nM

**Q.** What about the half-life [12] of the same compound?
**A.** 4.8 h

**Q.** What about the Vd [13] of the same compound?
**A.** 7.5 L/kg

**Q.** For `COCCC(CC1(C(=O)N[C@@H]2C[C@H]2c2ccc(F)cc2)CCCC1)C(=O)O` (relative stereo), which IC50 [5] is on record?
**A.** 40 nM

**Q.** What about the Activity [9] of the same compound?
**A.** > 3 µM

**Q.** For `CCCCC[C@@H]1C[C@H]1NC(=O)C1(CC(CCOC)C(=O)O)CCCC1` (relative stereo), which IC50 [5] is on record?
**A.** 10 nM

**Q.** And the Activity [9]?
**A.** > 3 µM

**Q.** Which results are given for `COCCC(CC1(C(=O)NCCCc2ccc(OC)cc2)CCCC1)C(=O)O` (stereo not drawn)?
**A.** IC50 [5]: 2 nM; Activity [9]: > 3 µM

**Q.** With `COCCC(CC1(C(=O)N[C@H]2C[C@@H]2c2ccccc2)CCCC1)C(=O)O` (relative stereo) as the compound, how does the IC50 [5] read?
**A.** 100 nM

**Q.** And the Activity [9]?
**A.** > 3 µM

**Q.** Which IC50 [5] does the source give for `COCC(CC1(C(=O)N[C@H]2C[C@@H]2c2ccc(Cl)cc2)CCCC1)C(=O)O` (relative stereo) here?
**A.** 20 nM

**Q.** And the Activity [9]?
**A.** > 3 µM
